Compound activity from PubChem BioAssay.
GPR7 antagonist: antagonists of human GPR7 (neuropeptides B/W receptor 1). P48145. 290,000 tested, 1.1% active. AID 1861. GPR7-expressing cells, fluorescence antagonist assay. inhibition, % at 4.4 µM; in the data active = inhibition above about 16%, passing the limit was not always enough;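 note: cells stimulated with the agonist NPW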
Target sequence (P48145 whole entry, looked up): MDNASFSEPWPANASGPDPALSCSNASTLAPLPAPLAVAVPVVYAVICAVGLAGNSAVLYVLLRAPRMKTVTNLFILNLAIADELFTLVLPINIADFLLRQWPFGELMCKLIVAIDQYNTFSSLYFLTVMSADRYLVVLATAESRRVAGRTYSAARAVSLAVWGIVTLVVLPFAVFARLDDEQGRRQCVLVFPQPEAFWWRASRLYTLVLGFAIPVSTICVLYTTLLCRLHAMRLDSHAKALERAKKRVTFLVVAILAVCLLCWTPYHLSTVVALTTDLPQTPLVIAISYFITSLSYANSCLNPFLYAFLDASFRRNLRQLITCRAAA
OX1R antag-1: OX1R (human) antagonism; OX1R-expressing cells, FRET antagonist read-out; inhibition, % at 6.6 µM; 330,000 tested, 1.8% active; AID 485270; in the data active = inhibition mostly above about 38%, no sharp cut-off; inactive = mostly below about 40%
OX1R antag-2: blocks the human orexin 1 receptor; CHO/OX1R cells, Fluo-8 calcium fluorescence, orexin A; 330,000 tested, 0.43% active; inhibition, % at 5 µM;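 active = inhibition above its plate's threshold, mean inhibition of all tested compounds on the plate plus 3 SD, cut at about 37% in these data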
GalR3 antag: antagonists of human GalR3; 360,000 tested, 0.44% active; inhibition, % at 3 µM; O60755; HEK293 GalR3-CNG cAMP membrane potential fluorescence; galR3 body fused to GalR1 C-terminus;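 active = inhibition above the screen-wide average plus 3 SD, cut at about 13% in these data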;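 note: forskolin and galanin both at EC90 stimulate the cells; cAMP rise reported by CNG channel membrane potential dye signal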
Target sequence (O60755 1-299 limits assumed): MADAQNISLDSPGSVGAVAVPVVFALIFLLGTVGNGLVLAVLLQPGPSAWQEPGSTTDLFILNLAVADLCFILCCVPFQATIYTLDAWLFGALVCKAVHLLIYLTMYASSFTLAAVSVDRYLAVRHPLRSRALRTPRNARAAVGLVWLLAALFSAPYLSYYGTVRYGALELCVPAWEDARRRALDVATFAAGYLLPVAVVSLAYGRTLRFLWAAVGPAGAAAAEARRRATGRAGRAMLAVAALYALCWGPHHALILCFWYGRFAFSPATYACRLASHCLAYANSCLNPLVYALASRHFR
CHO parental Ca: counter-screen: ATP calcium response change in parental CHO cells. AID 463079. inhibition, % at 5.6 µM. parental CHO-K1, ATP-induced calcium, Fluo-8 fluorescence. 330,000 tested, 0.63% active;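 active = inhibition above that plate's mean sample inhibition plus 3 SD, cut at about 26% in these data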
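material = parental CHO cells | also added = ATP as calcium-mobilizing challenge | dosing = single point at 5.6 µM | detection = intracellular calcium via Fluo-8 no-wash fluorescent dye | read-out = % inhibition | benchmarks = low control ATP plus DMSO, high control DMSO only | repeats = one well per compound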
A number is an active result; . = inactive; / = not tested or not shown. An excerpt weighted towards active compounds, which were near 3.1% of everything screened.

SMILES	GPR7 antagonist	OX1R antag-1	OX1R antag-2	GalR3 antag	CHO parental Ca
O=C(OC1Cn2c(=O)ccc(=O)n2C1)c1ccc([N+](=O)[O-])cc1	.	45	.	.	.
CCn1c(SCC(=O)Nc2cc(C)on2)nnc1-c1c[nH]c2ccccc12	.	.	.	/	.
Cc1occc1-c1n[nH]c(=S)n1C	.	.	.	13	.
Cc1cccn2c(=O)c3cc(C(=O)NCC4CCCO4)c(=N)n(C4CCCC4)c3nc12 (stereo not given)	.	59.2	.	.	.
O=C(NCCc1cccc(Cl)c1)c1ccc(OC2CCN(Cc3ccccn3)CC2)cc1	.	/	/	.	/
COc1ccc(OCCCC(=O)OC(C)C(=O)Nc2cccc(C(C)=O)c2)cc1 (stereo not given)	.	64	.	.	.
O=C(NCc1cccnc1)[C@@H]1CC=C[C@@H]2CCN(Cc3ccc(Cl)c(Cl)c3)C(=O)[C@@H]21	/	.	.	.	.
O=C(CSc1nnc(-c2cccs2)n1Cc1ccccc1)NCc1ccc2c(c1)OCO2	.	62	.	.	.
O=C1OC(Nc2cc(Br)cc3cccnc23)c2ccccc21 (stereo not given)	.	62	.	.	.
COc1ccccc1CNC(=O)COC(=O)c1cccc(-n2cnnn2)c1	/	.	.	.	.
COC(=O)[C@]12C[C@H](CC(=O)NCc3ccc(C)o3)C(=O)N(Cc3ccc4c(c3)OCO4)C1=C[C@H](C(C)(C)C)O[C@@H]2C	/	/	/	.	/
Cc1cc(NC(=O)c2ccc([N+](=O)[O-])cc2)n(CCC#N)n1	.	46	.	.	.
O=C(C(=O)N1CCC(CNS(=O)(=O)c2ccc(C(F)(F)F)cc2)CC1)c1cc2ccccc2o1	/	/	/	.	/
O=C(Oc1c(Cl)cc(Cl)c2cccnc12)c1ccco1	.	.	.	.	34
Cc1onc(-c2ccccc2Cl)c1C(=O)N1CCCc2ccccc21	.	35	.	.	.
O=C(NC(N1CCOCC1)C(Cl)(Cl)Cl)c1ccccc1Cl (stereo not given)	.	.	.	.	.
O=c1[nH]cnc2ccc([N+](=O)[O-])cc12	.	52.3	.	.	.
COc1cccc(/C=N/NC(=O)C(=O)NCc2ccco2)c1OC	.	.	.	.	.
CCOC(=O)c1c(CN2CCN(C)CC2)n(C)c2cc(Br)c(OC)cc12	19	.	.	.	.
O=C(Nc1nccs1)[C@@H]1CC=C[C@@H]2CCN(Cc3ccccc3)C(=O)[C@@H]21	/	68	.	.	.
Cc1ccc(O)c(-c2cc(C(=O)Nc3cccnc3)[nH]n2)c1	.	.	.	.	.
N#Cc1cc([N+](=O)[O-])ccc1NC(=O)COC(=O)CN1C(=O)C2CCCCC2C1=O (stereo not given)	/	43	.	.	.
O=C(OCCCOC(=O)c1ccc([N+](=O)[O-])o1)c1ccc([N+](=O)[O-])o1	/	53	.	.	.
Cc1onc(-c2ccccc2)c1C(=O)NCCc1ccncc1	.	.	.	.	.
CN(CCOc1ccccc1)C(=O)c1cc([N+](=O)[O-])cc([N+](=O)[O-])c1	.	38	.	.	.
SMILES	GPR7 antagonist	OX1R antag-1	OX1R antag-2	GalR3 antag	CHO parental Ca
CCOC(=O)c1c(C)oc2c1cc(O)c1ccccc12	.	.	.	.	.
Cc1ccnn1CC(=O)N/N=C/c1ccc([N+](=O)[O-])s1	.	51.2	.	.	.
CCOc1ccccc1NC(=O)C1CCCCN1S(=O)(=O)c1ccc(F)cc1 (stereo not given)	.	53	.	.	.
Cc1ccc(N(CC(O)CN2CCOCC2)S(=O)(=O)c2ccc([N+](=O)[O-])cc2)cc1 (stereo not given)	.	38	.	.	.
O=[N+]([O-])c1ccc(NCCN2CCOCC2)c([N+](=O)[O-])c1	.	/	/	.	/
CCOC(=O)c1c(-c2ccccc2)oc2ccc(OC(C)=O)cc12	.	64	.	.	.
Cc1cc2nccc(-c3ccc(OCCCF)cc3)n2n1	.	.	.	.	.
CCOC(=O)c1c(-c2ccccc2)oc2ccc(OC(C)C(=O)O)cc12 (stereo not given)	.	.	.	.	.
c1ccc2nc3c(nc2c1)c1ccccc1n3CCN1CCOCC1	.	49	.	.	.
CCc1nc2ccccc2c(=O)n1/N=C/c1ccc(Cl)cc1	/	.	.	.	.
Cc1cc([N+](=O)[O-])ccc1NCc1ccco1	.	.	.	.	.
c1ccc2c(c1)OCCOCCOCCOCCOc1ccccc1OCCOCCOCCO2	.	.	.	.	.
COc1cccc(-c2cc(C(=O)Nc3ccc(OC)c(OC)c3)no2)c1	.	84	.	.	.
NS(=O)(=O)c1ccc(CCNCc2ccccc2OCc2ccc(Cl)cc2)cc1	.	.	.	.	.
COC(=O)/C=C1/S/C(=N/NC(=O)c2ccccc2OC)NC1=O	.	.	.	.	.
C[C@@H]1C=CC(=O)O[C@@H]1c1ccc(Cl)cc1	.	.	.	.	.
CN1CCN(C(=O)CN(C)S(=O)(=O)c2cc(Cl)ccc2Cl)CC1	.	.	.	.	.
CC[C@@]1(O)C(=O)OCc2c1cc1n(c2=O)Cc2cc3c(N)cccc3nc2-1	/	.	.	.	.
O=[N+]([O-])c1cccnc1Oc1ccc(OCc2ccccc2)cc1	.	.	.	.	.
Cc1ccc2c(c1)C(=NC1CCCCC1)c1cc3ccccc3nc1-2	.	75	.	.	.
CC(=O)Nc1ccc(S(=O)(=O)N(C)CC(=O)Nc2ccc(Br)cc2F)cc1	/	.	.	.	67
O=C(CN1CCOCC1)N1CCN(c2ccc([N+](=O)[O-])cc2)CC1	.	75	.	.	.
O=C(CNC(=O)c1ccccc1)NCC(=O)OCC(=O)c1ccc([N+](=O)[O-])cc1	.	54.4	.	.	.
FC(F)(F)c1cccc(NC(=S)NCc2ccc(Cl)cc2)c1	28	.	.	.	.
CCOc1ccccc1OCC(=O)OCC(=O)NNC(=O)c1ccc([N+](=O)[O-])cc1	.	54.9	.	.	.
SMILES	GPR7 antagonist	OX1R antag-1	OX1R antag-2	GalR3 antag	CHO parental Ca
CCn1c2ccccc2c2cc(NC(=O)CSc3nnc(-c4ccc(OC)c(OC)c4)n3N)ccc21	.	74	.	.	.
Cc1ccc(C(=O)NCCc2ccc(F)cc2)s1	.	.	.	.	.
CC(=O)N1CCOc2ccc(S(=O)(=O)NCC3CCC(C(=O)Nc4ncccc4C)CC3)cc21 (stereo not given)	.	.	.	.	.
CCC(=O)Nc1ccc2c(c1)ncn2-c1ccc(C)cc1	.	.	.	.	.
O=C(O)c1cc2nccc(-c3ccc(F)cc3)n2n1	.	43.2	.	.	.
Cc1nn2c(-c3ccccc3)nnc2c2ccccc12	.	64	.	.	.
CCOC(=O)c1ccc(C(=S)N2CCCC2)cc1	.	/	/	.	/
O=C(/C=C/c1ccc([N+](=O)[O-])cc1)OCC(=O)N1CCOCC1	/	70	.	.	.
Cc1nc2ccc([N+](=O)[O-])cc2s1	.	.	.	.	.
CCCC(=O)Nc1cccc(NC(=O)c2ccc([N+](=O)[O-])cc2Cl)c1	.	62	.	.	.
